Only some compounds are listed: those with a hit (about 2.1% of all), similar ones and a draw of the others.
MT stabilizer: microtubule stabilizers in HeLa cells. 0.83% of 200,000 active. HeLa tubulin immunostaining HCS, 24 h; share of cells brighter than vehicle mean+2SD. % tubulin-high responders, % at 10 µM. AID 2205;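 active = plate Z-score above 3 for both tubulin-high and condensed-nucleus cell shares, with cell loss under 80%, at 10 µM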;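 also: anti alpha tubulin signal scored within the nucleus-defined area of each cell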
IEC-6 tox: kills IEC-6 intestinal cells in KLF5 counter-screen; IEC-6 cytotoxicity, luminescence viability; inhibition, % at 5 µM; 0.78% of 290,000 active; AID 1825
BaF3 parental: parental Ba/F3 viability inhibition as JAK2V617F counter-screen | CellTiter-Glo ATP luminescence | inhibition, % at 5.6 µM | 1.1% of 220,000 active | AID 1486;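 active = inhibition above a per-campaign cutoff, the mean inhibition of all tested compounds plus 3 SD, cut at about 27% in these data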
bCat nuc transl: modulators of beta-catenin nuclear translocation. AID 1665. nuclear translocation activity, % at 5 µM. HeLa beta-catenin nuclear translocation, immunofluorescence imaging. 0.3% of 190,000 active;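 active = nuclear translocation activity above 50% at 5 µM, with a well cell count of 50 or more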;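 also: per-cell ratio of nuclear to cytoplasmic median beta-catenin stain intensity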
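Test system: human HeLa cells, native beta-catenin. Compound dosing: 5 µM primary single dose, 0.1% DMSO, 0.02–20 µM confirmation series. Incubation: compound exposure 24 h at 37°C. Detection: beta-catenin immunostaining with DAPI counterstain, 20x imaging, 6 fields/well. Read-out basis: Nuclear/cytoplasmic beta-catenin signal ratio, % activation.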
KLF5 inhibitor: inhibitors of KLF5 expression. DLD-1 KLF5 promoter-luciferase reporter, luminescence. inhibition, % at 5 µM. 0.23% of 290,000 active. AID 1700;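 active = inhibition above a per-plate limit of that plate's mean compound inhibition plus 3 SD, cut at about 60% in these data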;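 also: higher means less KLF5 promoter-driven luciferase light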
Ba/F3 V617F tox: lowers viability of Ba/F3 cells expressing EpoR and JAK2V617F; 1.1% of 220,000 active; inhibition, % at 5.6 µM; ATP luminescence;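 active = inhibition above the campaign mean plus 3 SD over all tested compounds, cut at about 24% in these data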;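 also: cytokine-independent growth of Ba/F3 cells driven by EpoR plus mutant JAK2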
IEC-6 tox confirm: confirmation of cytotoxic compounds in rat IEC-6 intestinal epithelial cells | shares compounds with IEC-6 tox | IEC-6 rat intestinal epithelial viability, luminescence | inhibition, % at 5 µM | 63% of 1,900 active
Large screens that a line does not name were inactive (follow-up assays come after a bar, where shown). Rule as the data show it, unless noted: active = inhibition above about 22%; inactive = the rest.

CC1(NC(=O)NCc2ccccc2)CCS(=O)(=O)C1 (centres undefined)	none
CN1/C(=C\C(=O)Nc2ccc(Cl)cc2)C(C)(C)c2ccccc21	none
CN1C(=O)[C@H]2[C@@H](/C=C/c3ccccc3)N3C(=O)CN(Cc4ccc(-c5ccccc5)cc4)C(=O)[C@@]3(Cc3ccccc3)[C@H]2C1=O	none (no result: MT stabilizer, BaF3 parental, bCat nuc transl, Ba/F3 V617F tox)
CCCCCCCCNc1ncnc2ccccc12	IEC-6 tox 26.9, BaF3 parental 62.5, Ba/F3 V617F tox 69.7 | IEC-6 tox confirm inactive
N#Cc1cccc(NCC(=O)Nc2ccc3c(c2)OCCO3)c1	none
O=C(C[n+]1cc(-c2ccc(F)cc2)n2c1CCC2)N1c2ccccc2Sc2ccccc21	none
CC(C)[C@H](NC(=O)C1CC(=O)N(c2ccc3c(c2)OCO3)C1)C(=O)NC1CCCC1 (some centres undefined)	none (no result: MT stabilizer, BaF3 parental, bCat nuc transl, Ba/F3 V617F tox)
O=c1[nH]n(Cc2ccccc2)c(=O)c2ccccc12	IEC-6 tox 31.1 | IEC-6 tox confirm 37.6
CCCC(=O)Nc1ccc2c(c1)nc(CN1CCN(C(=O)OCC)CC1)n2CC	IEC-6 tox 31 (no result: MT stabilizer, BaF3 parental, bCat nuc transl, Ba/F3 V617F tox) | IEC-6 tox confirm inactive
CCOc1ccc(C(=O)C(CCC(CN(C)C)C(=O)c2ccc(OCC)cc2)CN(C)C)cc1 (centres undefined)	IEC-6 tox 29.4, BaF3 parental 40.0, Ba/F3 V617F tox 100.9 | IEC-6 tox confirm 26.8
O=C(CCC1CCCCC1)Nc1ccccc1O	none (no result: bCat nuc transl)
CCN1CCN(c2nc(Nc3cccc(OC)c3)nc(N)c2[N+](=O)[O-])CC1	IEC-6 tox 24 (no result: MT stabilizer, BaF3 parental, bCat nuc transl, Ba/F3 V617F tox) | IEC-6 tox confirm inactive
Cc1ccc(CN2CCC(c3cc(-c4cccs4)n[nH]3)CC2)cc1	none
CCc1ccc(NC(=S)N(CCCN2CCN(C)CC2)Cc2cccs2)cc1	none
COCCCNC(=S)Nc1cc2oc3ccccc3c2cc1OC	IEC-6 tox 33.6 (no result: MT stabilizer, BaF3 parental, bCat nuc transl, Ba/F3 V617F tox) | IEC-6 tox confirm 22.3
CN(Cc1cccc(Cl)c1)C(=O)C1CSC2(C)CCC(=O)N12 (centres undefined)	none (no result: MT stabilizer, BaF3 parental, bCat nuc transl, Ba/F3 V617F tox)
CCOc1ccc(-c2[nH]ncc2-c2ccc(OC)c(OC)c2)c(O)c1	IEC-6 tox 41, BaF3 parental 59, Ba/F3 V617F tox 53 | IEC-6 tox confirm 50
COc1ccc(Cn2c(C3CC3)nc3ccc(NC(=O)c4cccnc4)cc3c2=O)cc1	IEC-6 tox 37.0 (no result: MT stabilizer, BaF3 parental, bCat nuc transl, Ba/F3 V617F tox) | IEC-6 tox confirm inactive
O=[N+]([O-])c1cccnc1S(=O)(=O)c1ccccc1	IEC-6 tox 40.6 (no result: MT stabilizer, BaF3 parental, bCat nuc transl, Ba/F3 V617F tox) | IEC-6 tox confirm inactive
O=C(c1ccc([N+](=O)[O-])o1)N1CCc2ccccc2C1	none (no result: MT stabilizer)
CCc1ccc2oc(C(=O)N3CCN(c4ccccc4OC)CC3)cc(=O)c2c1	IEC-6 tox 31 (no result: MT stabilizer, BaF3 parental, bCat nuc transl, Ba/F3 V617F tox) | IEC-6 tox confirm 55
CN(/N=C/c1ccc(N(C)C)cc1)C1=NS(=O)(=O)c2ccccc21	IEC-6 tox 37.9 (no result: MT stabilizer, BaF3 parental, bCat nuc transl, Ba/F3 V617F tox) | IEC-6 tox confirm inactive
CN(C)c1ccccc1C(=O)c1ccccc1N(C)C	MT stabilizer 55, IEC-6 tox 74, BaF3 parental 75, Ba/F3 V617F tox 77 | IEC-6 tox confirm 22
Cc1cc(Cl)cc(C)c1OCCn1ccnc1	IEC-6 tox 44 (no result: MT stabilizer, BaF3 parental, bCat nuc transl, Ba/F3 V617F tox) | IEC-6 tox confirm inactive
CN(Cc1ccccc1)S(=O)(=O)c1cn(C)cn1	none (no result: MT stabilizer)
CCOc1ccc(N=Cc2c(C)[nH]n(-c3nc4ccccc4[nH]3)c2=O)cc1	IEC-6 tox 30, BaF3 parental 34, Ba/F3 V617F tox 28 | IEC-6 tox confirm 53
COc1ccc2c(Cl)c(C(=O)N/N=C/c3ccc4c(c3)OCO4)sc2c1	none
Cc1nc(NC(=O)c2ccco2)sc1C(=O)O	IEC-6 tox 35.2 (no result: MT stabilizer, BaF3 parental, bCat nuc transl, Ba/F3 V617F tox) | IEC-6 tox confirm 27.0
NNC(=O)c1[nH]c2ccc([N+](=O)[O-])cc2c1-c1ccccc1	IEC-6 tox 91 (no result: MT stabilizer, BaF3 parental, bCat nuc transl, Ba/F3 V617F tox) | IEC-6 tox confirm inactive
Cc1cc(C)n(-c2nc(Nc3ccccc3C)nc(-n3nc(C)cc3C)n2)n1	none
COCCn1c(=NC(=O)c2ccc(S(=O)(=O)N3CCOCC3)cc2)sc2cc(S(N)(=O)=O)ccc21	none (no result: MT stabilizer, BaF3 parental, bCat nuc transl, Ba/F3 V617F tox)
Cc1cc(Cl)n2c(nc3ccccc32)c1C#N	IEC-6 tox 77, BaF3 parental 29, bCat nuc transl 106, Ba/F3 V617F tox 76 | IEC-6 tox confirm 37
COc1ccccc1NS(=O)(=O)c1cc(NC(=O)CCC(=O)c2cccs2)ccc1Cl	none
c1ccc(Nc2nc(-c3ccccn3)cs2)cc1	none
O=C(Nc1nc(-c2ccccn2)cs1)c1ccco1	IEC-6 tox 26.5 | IEC-6 tox confirm 28.2
CCn1c(COc2ccccc2OC)nnc1SCC#N	none
CN(C)c1ncc(S(=O)(=O)c2ccc(Cl)cc2)c(-c2ccccc2)n1	none
O=C(O)c1ccc2c(=O)[nH]c(CCl)nc2c1	none
COc1cccc2sc(Nc3nnc(-c4cccs4)o3)nc12	IEC-6 tox 69.1 | IEC-6 tox confirm 59.0

Bioassay records deposited in PubChem by several laboratories.
